Experiments:
[1] = Stability of VX-970 in stock solution; assay type: physicochemical
[2] = Stability of VX-970 in human plasma; assay type: in vitro ADME
Procedure, shortened: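 Test compound was spiked into human plasma at QC levels of 5, 150 and 4000 ng/mL, in triplicate. Long-term stability: 8 months at -80 °C, read against freshly prepared standard curves. Freeze/thaw: 3 cycles, frozen at -80 °C and thawed on separate days, compared with fresh samples. Bench stability: 4 h at room temperature. Quantitation was by LC-MS/MS with deuterated internal standard.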

[3] = assay type: in vitro ADME; conditions: bile spiked human plasma, room temperature 4 h
Procedure, shortened: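 Bile from treated animals, containing the direct glucuronide, was spiked into human plasma. Parent compound was quantitated by LC-MS/MS before and after 4 h at room temperature. Bile was also spiked into phosphate buffers at pH 5, 6, 7, 8 and 9 with the same 4 h room-temperature hold. The glucuronide was monitored via the 639.5>433.5 channel.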

[4] = system: pooled human liver microsomes; experiment: Glucuronidation incubation in permeabilized human microsomes; assay type: in vitro ADME
Procedure, shortened: (§1)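 Pooled liver microsomes (human for line 1, female rat for line 2), permeabilized with 25 µg/mL alamethicin at 0.25 mg/mL protein in 0.1 M phosphate pH 7.4, 50 mM Tris-HCl, 10 mM MgCl₂. Test compound at 5,000 ng/mL; started with […]. Sampled at 0 and 60 min, quenched in acetonitrile, run in triplicate. LC-MS/MS read parent and the 639.5>433.5 glucuronide channel.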

[5] = system: pooled female rat microsomes; experiment: Glucuronidation incubation in permeabilized rat microsomes; assay type: in vitro ADME
Procedure, shortened: as §1

[6] = Plasma pharmacokinetics in a patient after IV infusion of VX-970; assay type: in vivo, human
Procedure, shortened: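 One patient received a 1 h IV infusion at 60 mg/m², with blood sampled from 0 to 72 h. Plasma (50 µL) was spiked with deuterated internal standard, precipitated with acetonitrile, diluted with water and run by positive-ESI MRM LC-MS/MS. Calibration spanned 3–5000 ng/mL, and the glucuronide channel was also monitored. PK parameters were derived non-compartmentally.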

[7] = one patient, 1 h IV infusion 60 mg/m^2, non-compartmental

**Q.** What does the source list for `CNCc1ccc(-c2cc(-c3nc(-c4ccc(S(=O)(=O)C(C)C)cc4)cnc3N)on2)cc1` [VX-970]?
**A.** Stability (%) ([1]; stock solution 8 months, −80 °C, 100,000 ng/mL): 95.7%; Stability (%) ([1]; stock solution 6 h, ambient temp, 100,000 ng/mL): 96.7%; recovery at 8 months ([2]; human, plasma): 92.2 to 100%; Stability (%) ([2]; plasma 3 freeze-thaw cycles, −80 °C, QCH 4000 ng/mL): 98.1%; Stability (%) ([2]; plasma 3 freeze-thaw cycles, −80 °C, QCL 5 ng/mL): 98.1%; Stability (%) ([2]; plasma 3 freeze-thaw cycles, −80 °C, QCM 150 ng/mL): 99.6%; Stability (%) ([2]; plasma 8 months, −80 °C, QCH 4000 ng/mL): 96.2%; Stability (%) ([2]; plasma 8 months, −80 °C, QCL 5 ng/mL): 92.2%; Stability (%) ([2]; plasma 8 months, −80 °C, QCM 150 ng/mL): 100.1%; Stability (%) ([2]; plasma 4 h, ambient temp., QCH 4000 ng/mL): 100.2%; Stability (%) ([2]; plasma 4 h, ambient temp., QCL 5 ng/mL): 96.2%; Stability (%) ([2]; plasma 4 h, ambient temp., QCM 150 ng/mL): 96.0%; VX-970 concentrations in bile spiked plasma, % stable [3]: 96.5%; Drug remaining in the incubation mixture ([4]; human microsomes 0.25 mg/mL, 5,000 ng/mL VX-970, UDPGA, 60 min): 99.9%; Glucuronidation ([4]; permeabilized human microsomes, 5,000 ng/mL VX-970, 60 min): no glucuronidation; Metabolite in the 639.3>433.5 m/z glucuronide channel ([5]; rat microsome incubation of VX-970): No metabolite was observed; Drug remaining in the incubation mixture ([5]; rat microsomes 0.25 mg/mL, 5,000 ng/mL VX-970, UDPGA, 60 min): 87.5%; AUC(0-inf) ([6]; human, plasma, iv, 60 mg/m^2): 2500 ng·h/mL; AUC(0-t) ([6]; human, plasma, iv, 60 mg/m^2): 2430 ng·h/mL; Cmax ([6]; human, plasma, iv, 60 mg/m^2): 343 ng/mL; half-life ([6]; human, plasma, iv, 60 mg/m^2): 14 h; Cl [6, 7]: 24.0 L/h/m^2; Vss [6, 7]: 386 L/m^2

Reference: article PMC5632222 (Journal of pharmaceutical and biomedical analysis, 2017)
